Assay [1] addresses T1, LPA1 (Homo sapiens, UniProt Q92633). As to conditions: read-out: IC50 LPA1; previously reported antagonists; NE no effect; cited from earlier work.
In assay [2] the target is T2, LPA2 (Homo sapiens, UniProt Q9HBW0). The note with it: previously reported antagonists, cited from earlier work; for IC50: read-out: IC50 LPA2, NE no effect.
The target in assay [3] is T3, LPA3 (Homo sapiens, UniProt Q9UBY5).
T3 sequence (Q9UBY5 1-353): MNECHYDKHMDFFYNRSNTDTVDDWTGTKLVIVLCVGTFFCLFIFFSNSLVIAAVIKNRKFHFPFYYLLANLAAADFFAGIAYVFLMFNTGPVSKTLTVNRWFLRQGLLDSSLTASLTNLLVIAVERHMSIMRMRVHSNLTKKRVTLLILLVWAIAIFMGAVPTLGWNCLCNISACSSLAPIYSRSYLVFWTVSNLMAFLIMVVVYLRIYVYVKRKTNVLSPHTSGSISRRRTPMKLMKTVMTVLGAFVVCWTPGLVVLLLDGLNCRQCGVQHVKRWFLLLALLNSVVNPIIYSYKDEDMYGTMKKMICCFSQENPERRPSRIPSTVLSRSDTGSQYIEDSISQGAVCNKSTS
The note with it: previously reported antagonists, cited from earlier work.

Assay [4] has as its target T4, LPA4 (Homo sapiens, UniProt Q99677). As to conditions: read-out: IC50 LPA4; previously reported antagonists; NE no effect; cited from earlier work.
In assay [5] the target is T5, LPA5 (Homo sapiens, UniProt Q9H1C0). As to conditions: read-out: IC50 LPA5; previously reported antagonists; NE no effect; cited from earlier work.
T5 sequence (Q9H1C0 whole entry, species assumed): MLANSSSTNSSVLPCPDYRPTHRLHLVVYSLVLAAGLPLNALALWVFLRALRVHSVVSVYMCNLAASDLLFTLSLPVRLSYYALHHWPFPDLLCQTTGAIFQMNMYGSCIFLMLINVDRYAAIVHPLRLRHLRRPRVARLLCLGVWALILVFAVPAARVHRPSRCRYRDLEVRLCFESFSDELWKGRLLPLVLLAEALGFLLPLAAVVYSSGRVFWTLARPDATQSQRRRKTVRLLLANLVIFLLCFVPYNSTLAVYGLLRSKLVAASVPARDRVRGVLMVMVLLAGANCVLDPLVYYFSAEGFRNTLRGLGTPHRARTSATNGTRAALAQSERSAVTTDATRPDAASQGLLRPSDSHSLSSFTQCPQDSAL
The target in assay [6] is T5, LPA5. Nature of the assay: LPA receptor-promoted intracellular Ca2+ mobilization, LPA5. The note with it: for IC50: read-out: IC50 LPA5, dose response. It is filed as cell-based. Summed up: (§1)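 Cells stably expressing the given LPA receptor were plated and cultured overnight, then moved to serum-free medium for 4-6 h and loaded with fura-2. Intracellular Ca2+ was read on a plate fluorometer as the ratio of 520 nm emission under 340 vs 380 nm excitation. Test compounds were dissolved in methanol, diluted in buffer, and run in quadruplicate. IC50 was taken from concentration-response curves.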
In general terms: A change in cytosolic calcium serves as a functional read-out for many receptors and channels.

For assay [7], the target named is T4, LPA4. Kind of assay: LPA receptor-promoted intracellular Ca2+ mobilization, LPA4. As to conditions: read-out: IC50 LPA4; dose response. It is filed as cell-based. The method, boiled down: as §1
Assay [8] has as its target T1, LPA1. Kind of assay: LPA receptor-promoted intracellular Ca2+ mobilization, LPA1. It is filed as cell-based. As to conditions: for IC50: read-out: IC50 LPA1, dose response; for LPA1 antagonist activity (in words): Ca2+ assay. Summed up:
as §1

Assay [9] concerns the target T2, LPA2. Kind of assay: LPA receptor-promoted intracellular Ca2+ mobilization, LPA2. The note with it: read-out: IC50 LPA2; dose response. It is filed as cell-based. The method, boiled down: as §1
The target in assay [10] is T3, LPA3. Kind of assay: LPA receptor-promoted intracellular Ca2+ mobilization, LPA3. It is filed as cell-based. As to conditions: for % inhibition at 10μM: Table 3, LPA3 inhibition; for LPA3 antagonist activity (in words): Ca2+ assay.
[11] abbreviates: 10 μM compound against 200 nM LPA.

“Also recorded” adds a separate entry of the source. Where two headings read alike, the source gives them in different places. Where a SMILES comes first, the peptide text is derived from it. The star is where a group is joined. Dnp = O=[N+]([O-])c1ccc(*)c([N+](=O)[O-])c1 Where only a bound is given, the exact number is not on record here.

T1 sequence (Q92633 whole entry, species assumed): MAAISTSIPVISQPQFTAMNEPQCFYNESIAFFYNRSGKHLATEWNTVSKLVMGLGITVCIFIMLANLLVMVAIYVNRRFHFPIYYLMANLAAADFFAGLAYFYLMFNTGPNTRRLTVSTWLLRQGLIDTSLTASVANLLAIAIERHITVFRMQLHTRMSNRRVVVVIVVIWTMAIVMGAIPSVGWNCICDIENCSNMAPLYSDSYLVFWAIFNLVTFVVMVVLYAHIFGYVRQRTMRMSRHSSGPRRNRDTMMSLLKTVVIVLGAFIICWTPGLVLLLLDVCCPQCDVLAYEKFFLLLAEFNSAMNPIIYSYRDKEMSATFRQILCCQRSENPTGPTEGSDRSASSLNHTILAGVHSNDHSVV
T4 sequence (Q99677 whole entry, species assumed): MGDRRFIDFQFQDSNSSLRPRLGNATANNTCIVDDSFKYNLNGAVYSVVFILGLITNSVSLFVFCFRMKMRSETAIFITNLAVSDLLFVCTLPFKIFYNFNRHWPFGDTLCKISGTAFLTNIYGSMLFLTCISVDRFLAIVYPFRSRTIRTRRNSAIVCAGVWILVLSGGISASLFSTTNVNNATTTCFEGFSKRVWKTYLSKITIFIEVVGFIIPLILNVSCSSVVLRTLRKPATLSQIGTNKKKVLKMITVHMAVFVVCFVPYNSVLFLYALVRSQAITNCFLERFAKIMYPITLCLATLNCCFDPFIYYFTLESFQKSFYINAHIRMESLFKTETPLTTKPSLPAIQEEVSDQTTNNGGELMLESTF
T2 sequence (Q9HBW0 whole entry, species assumed): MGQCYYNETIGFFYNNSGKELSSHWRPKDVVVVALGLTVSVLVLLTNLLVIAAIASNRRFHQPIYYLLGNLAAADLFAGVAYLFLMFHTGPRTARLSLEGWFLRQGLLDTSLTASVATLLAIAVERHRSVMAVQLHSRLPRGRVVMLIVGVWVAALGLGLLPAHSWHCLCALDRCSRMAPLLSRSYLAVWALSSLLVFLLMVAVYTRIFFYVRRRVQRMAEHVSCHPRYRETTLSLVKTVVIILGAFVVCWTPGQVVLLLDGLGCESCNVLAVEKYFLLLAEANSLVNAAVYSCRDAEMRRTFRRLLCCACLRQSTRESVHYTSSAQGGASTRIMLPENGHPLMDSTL

For the molecule `NCC(=O)N[C@@H](CSc1ccc([N+](=O)[O-])cc1[N+](=O)[O-])C(=O)N[C@@H](CCC(=O)O)C(=O)O` [Compound 1] (H-Gly-Cys(Dnp)-Glu-OH), the IC50 on LPA1 [1], on LPA2 [2], at LPA4 [4] and on LPA5 [5] was above 10 µM throughout. In addition, the “Imax LPA3” value on LPA3 [3] was 69.8%.

Consider `O=C(O)/C=C/C(=O)Nc1cccc(NC(=O)/C=C/C(=O)O)c1` [Compound 2], for which the concentration for half-maximal inhibition (IC50) (as a rule, the concentration at which inhibition is half-maximal) on LPA3 [3] (read-out: IC50 LPA3, NE no effect) was above 10 µM; at LPA4 [4], above 10 µM; at LPA5 [5], above 10 µM.

In the case of `O=C(O)/C=C/C(=O)Nc1cccc(NC(=O)/C=C/C(=O)O)c1C(=O)O` [Compound 3], the IC50 at LPA1 [1], at LPA4 [4] and on LPA5 [5] was above 10 µM throughout. Further, the “Imax LPA2” value at LPA2 [2] was 53.3%. Further, the “Imax LPA3” value on LPA3 [3] is on record as 81.7%.

`O=C(O)/C=C/C(=O)Nc1ccc(Oc2cccc(Oc3ccc(NC(=O)/C=C/C(=O)O)cc3)c2)cc1` [Compound 4]: the half-inhibitory concentration (IC50) on LPA4 [4] and at LPA5 [5] was above 10 µM throughout.

Turning to `O=C(O)CN1C(=O)c2ccc(Oc3cccc([N+](=O)[O-])c3)cc2C1=O` [Compound 5, [5-(3-nitrophenoxy)-1,3-dioxo-1,3-dihydro-2-isoindol-2-yl]acetic acid], the half-inhibitory concentration (IC50) at LPA1 [1], at LPA5 [6], on LPA2 [2], at LPA4 [4], on LPA5 [5] and at LPA4 [7] was above 10 µM throughout. Further, the half-maximal inhibitory concentration (IC50) on LPA1 [8] and on LPA2 [9] was above 10 µM each time.

`O=C(O)COc1ccc(N2C(=O)c3ccc(Oc4cccc([N+](=O)[O-])c4)cc3C2=O)cc1` [Compound 6]: the % inhibition (commonly how much of the control response was suppressed) at 10μM on LPA3 [10] (setting [11]) is “agonist”.

`O=C1c2ccc(Oc3cccc([N+](=O)[O-])c3)cc2C(=O)N1Cc1cccnc1` [Compound 8]: on LPA3 [10], the “LPA3 antagonist activity (in words)” value is recorded as “active”.

For the molecule `O=C(O)CN1C(=O)c2ccc(Oc3ccc([N+](=O)[O-])cc3)cc2C1=O` [Compound 11], the half-inhibitory concentration (IC50) at LPA5 [6] is above 10 µM; on LPA4 [7] it was above 10 µM; at LPA1 [8], above 10 µM; at LPA3 [10] (read-out: IC50 LPA3, dose response, activation by 200 nM LPA) it was above 10 µM; on LPA2 [9], above 10 µM. Moreover, the “LPA3 antagonist activity (in words)” value on LPA3 [10] is on record as “no inhibition; also recorded: no activity”; on LPA3 [10] (listed as compound 11), “no antagonist activity”. Also, the inhibition at 10 µM at LPA3 [10] (read-out: Percent inhibiton at 10μM, Table 2, 10 μM compound against 200 nM LPA) is below 10%.

Regarding `Cc1ccc(Oc2ccc3c(c2)C(=O)N(CC(=O)O)C3=O)cc1` [Compound 12], the half-maximal inhibitory concentration (IC50) on LPA5 [6], at LPA4 [7] and at LPA2 [9] was above 10 µM each time. Further, on LPA1 [8], the “LPA1 antagonist activity (in words)” value is listed as “LPA1 antagonists”.

Turning to `Cc1ccc(Oc2ccc3c(c2)C(=O)N(CC2CCCO2)C3=O)cc1` (stereo not shown) [Compound 14], at LPA3 [10], the “LPA3 antagonist activity (in words)” value is “not active”.

Turning to `O=C(O)CN1C(=O)c2ccc(C(=O)c3cccc([N+](=O)[O-])c3)cc2C1=O` [Compound 15], the “% inhibition at 10μM” value at LPA3 [10] (setting [11]) was “Agonist”.

Consider `CC(=O)COc1ccc(NC(=O)CN2C(=O)c3ccc([N+](=O)[O-])cc3C2=O)cc1` [Compound 18], for which the “% inhibition at 10μM” value at LPA3 [10] (setting [11]) is “Agonist”.

In the case of `O=C(O)c1ccc2c(c1)C(=O)N(c1cccc(Oc3ccc([N+](=O)[O-])cc3)c1)C2=O` [Compound 20], at LPA5 [6] (Ca2+ assay), the “LPA5 antagonist activity (in words)” value is “LPA5 antagonist”. Moreover, the IC50 on LPA4 [7] and at LPA2 [9] was above 10 µM each time. Besides, the “LPA1 antagonist activity (in words)” value on LPA1 [8] is “LPA1 antagonists”. Also, the “fold increase in potency compared to compound 5” value at LPA3 [10] (LPA3 IC50 versus compound 5) is 6 fold. The “% inhibition at 10μM” value on LPA3 [10] (setting [11]) was above 50%.

(Values after publication PMC2771199 (Bioorganic & medicinal chemistry, 2009).)
